The structures appear in SMILES notation. A value given as a limit tells only on which side of the number the result lay.

The test system of one data set is NCI-H460. The data set is described as follows: Inhibition of human NCI-H460 (human lung large cell carcinoma, MDR negative) cell growth. It is filed as functional, cell-based. In a few lines:
(§1)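 Sulforhodamine B assay following the NCI protocol. HCT-15 and NCI-H460 cells were exposed to final concentrations of 10^-11 to 10^-4 M and grown for 48 h at 37 °C in 5% CO2. […] Cells were TCA-fixed and stained, dye was solubilized in Tris, and absorbance was read. IC50 came from nonlinear regression as the geometric mean of at least two independent runs.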

Another data set deals with HCT-15. The data set is described as follows: Inhibition of human HCT-15 (human colon adenocarcinoma, MDR positive) cell growth. Format: functional, cell-based. In short, it runs like this: as §1
A short description of data set [1]: Bioavailability. Format: ADME, organism-based. The settings on record: eutheria, in vivo. In a few lines:
(§2)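 Two animals were used in each dosing group, each given 5 mg/kg either orally or iv. Plasma Cmax, oral AUC and bioavailability are the average of the two animals.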

Data set [2] can be described thus: The oral Area under the plasma concentration curve(AUC) measured;when administered perorally. Format: ADME. In a few lines:
as §2

A short description of data set [3]: Maximum concentration of compound present in plasma measured. Format: ADME, organism-based. In short, it runs like this: as §2
Data set [4] in a line: Oral bioavailability in monkey. The settings on record: primates, in vivo. Format: ADME, organism-based. In short, it runs like this:
as §2

The target in another data set is Tubulin beta chain (Bos taurus, UniProt Q6B856). The data set is described as follows: Concentration needed to inhibit tubulin polymerization by 50%. It is filed as functional. In short, it runs like this:
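Microtubule protein was purified from bovine brain, or purified tubulin in glycerol was used. Tubulin, buffer and GTP were prechilled to 4 °C, then added to wells containing drug or solvent. Polymerization ran at 37 °C, with light scattering followed at 340 nm for 30 min. The degree of polymerization was taken from the AUC of the profile. IC50 came from nonlinear regression as the geometric mean of at least two independent runs.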

Data set [5] in a line: Oral bioavailability in mouse. Format: ADME, organism-based. The settings on record: in vivo. In a few lines:
as §2

Data set [6] can be described thus: Oral bioavailability in dog. Format: ADME, organism-based, Canis lupus familiaris. The conditions noted are these: in vivo. In short, it runs like this: as §2
Data set [7] is described as follows: The oral Area under the plasma concentration curve(AUC) measured;when administered as perorally. It is filed as ADME. In a few lines:
as §2

Sequence of Tubulin beta chain (Q6B856 whole entry): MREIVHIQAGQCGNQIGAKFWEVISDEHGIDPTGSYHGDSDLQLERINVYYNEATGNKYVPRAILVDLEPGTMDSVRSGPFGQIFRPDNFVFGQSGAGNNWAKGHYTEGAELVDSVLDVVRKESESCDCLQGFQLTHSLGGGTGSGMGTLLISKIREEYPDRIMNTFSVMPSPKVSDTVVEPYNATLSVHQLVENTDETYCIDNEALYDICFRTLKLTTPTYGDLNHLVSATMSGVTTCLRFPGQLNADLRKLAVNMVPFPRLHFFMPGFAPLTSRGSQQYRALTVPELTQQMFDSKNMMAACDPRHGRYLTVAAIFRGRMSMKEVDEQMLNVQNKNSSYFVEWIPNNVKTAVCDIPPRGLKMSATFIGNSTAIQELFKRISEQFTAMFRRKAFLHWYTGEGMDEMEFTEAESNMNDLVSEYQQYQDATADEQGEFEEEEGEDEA

In the case of `COc1cc(-n2cncc2-c2ccc(N)cc2)cc(OC)c1OC`, the half-inhibitory concentration (IC50) with NCI-H460 is 8550 nM; with HCT-15, 7260 nM.

For `COc1cc(-c2ncn(C)c2-c2cc(Cl)c3c(ccn3C)c2)cc(OC)c1OC`, the IC50 in the data set on NCI-H460 and with HCT-15 was 12 nM each time. Further, the bioavailability in [1] is 10.2%. Moreover, the AUC in data set [2] was found to be 220 ng·h/mL. In data set [3], this compound registered a Cmax of 130 ng/mL.

For the compound `COc1ccc(-c2ccnn2-c2cc(OC)c(OC)c(OC)c2)cc1N`, the half-inhibitory concentration (IC50) stood at 33 nM with NCI-H460 and 28 nM in the data set with HCT-15.

As for `COc1cc(-c2ncn(C)c2-c2ccc3ccn(C)c3c2)cc(OC)c1OC`, the bioavailability turned out to be 12.5% in [4], 32% in [1], 24.2% in data set [5] and 44.5% in data set [6]. The values for the IC50 on Tubulin beta chain, in the data set on NCI-H460 and in the data set on HCT-15 were 2000 nM, 32 nM and 20 nM, respectively. This compound also came in with an AUC in data set [2] of 461 ng·h/mL. Further, in data set [3], the Cmax amounted to 169 ng/mL.

With `COc1cc(-c2[nH]cnc2-c2ccc3ccn(C)c3c2)cc(OC)c1OC`, the IC50 on Tubulin beta chain amounted to 1100 nM; with NCI-H460 it was 1.8 nM; in the data set with HCT-15, 1.7 nM. Moreover, the bioavailability in data set [1] was 0.31%. The AUC in data set [2] was found to be 14.2 ng·h/mL. In data set [3], this compound displayed a Cmax of less than 10 ng/mL.

Regarding `COc1cc(-c2ncn(C)c2-c2cc(F)c3c(ccn3C)c2)cc(OC)c1OC`, the IC50 in the data set on NCI-H460 amounted to 23 nM; in the data set with HCT-15, 27 nM. The bioavailability in data set [1] was 12.3%. The same compound yielded an AUC in data set [2] of 340 ng·h/mL. Also, the Cmax in data set [3] is 209 ng/mL.

For the compound `COc1cc(-c2ncoc2-c2ccc(N(C)C)cc2)cc(OC)c1OC`, the IC50 was found to be 870 nM at Tubulin beta chain, 41 nM in the data set with NCI-H460 and 18 nM with HCT-15.

As to `COc1cc(-c2[nH]cnc2-c2ccc(N(C)C)cc2)cc(OC)c1OC`, the IC50 at Tubulin beta chain turned out to be 3700 nM; in the data set on NCI-H460, 2 nM; in the data set on HCT-15, 4.4 nM. Further, in [1], the bioavailability was 1.3%. In data set [2], this compound came in with an AUC of 16.2 ng·h/mL. Also, the Cmax in [3] is 15.1 ng/mL.

As for `COc1ccc(-c2[nH]cnc2-c2cc(OC)c(OC)c(OC)c2)cc1`, the IC50 against Tubulin beta chain was found to be 2800 nM; in the data set with NCI-H460 it was 7.2 nM; in the data set on HCT-15 it was 7.8 nM.

Regarding `COc1cc(-c2cncn2-c2ccc(N(C)C)cc2)cc(OC)c1OC`, the IC50 was found to be 130000 nM against Tubulin beta chain, 589 nM in the data set on NCI-H460 and 333 nM in the data set with HCT-15. The bioavailability in [1] came to 0.01%. In [3], this compound gave a Cmax of less than 10 ng/mL.

Turning to `COc1ccc(-c2[nH]cnc2-c2cc(OC)c(OC)c(OC)c2)cc1F`, the concentration for half-maximal inhibition (IC50) with NCI-H460 and with HCT-15 was 3.8 nM in each case.

Regarding `COc1cc(-n2cncc2-c2ccc(N(C)C)cc2)cc(OC)c1OC`, the IC50 against Tubulin beta chain is 23000 nM; in the data set with NCI-H460, 79 nM; in the data set on HCT-15, 36 nM.

Turning to `COc1cc(-c2ncoc2-c2ccc3c(ccn3C)c2)cc(OC)c1OC`, the IC50 against Tubulin beta chain amounted to 790 nM; with NCI-H460 it was 12 nM; with HCT-15, 7.4 nM.

On to `COc1ccc(-c2ncoc2-c2cc(OC)c3c(c2)OCO3)cc1N`, for which the IC50 stood at 53 nM in the data set on NCI-H460 and 76 nM with HCT-15.

With `COc1ccc(-c2[nH]cnc2-c2cc(OC)c(OC)c(OC)c2)cc1O`, the IC50 was 730 nM against Tubulin beta chain, 11 nM in the data set with NCI-H460 and 10 nM in the data set on HCT-15.

Consider `COc1cc(-c2[nH]c(-c3ccoc3)nc2-c2ccc(N(C)C)cc2)cc(OC)c1OC`, for which the IC50 in the data set on NCI-H460 was determined as 190 nM; in the data set with HCT-15, 67 nM.

As to `COc1cc(-n2cncc2-c2ccc3c(c2)CCN3C)cc(OC)c1OC`, the IC50 against Tubulin beta chain was 48000 nM; with NCI-H460, 150 nM; in the data set on HCT-15 it was 58 nM.

With `COc1ccc(-c2ocnc2-c2cc(OC)c(OC)c(OC)c2)cc1O`, the IC50 against Tubulin beta chain worked out at 980 nM; in the data set with NCI-H460, 2.3 nM; in the data set on HCT-15, 2.2 nM.

On to `COc1ccc(-c2cncn2-c2cc(OC)c(OC)c(OC)c2)cc1N`, for which the figures for the IC50 at Tubulin beta chain, with NCI-H460 and in the data set with HCT-15 were 7700 nM, 63 nM and 69 nM, respectively.

For `COc1ccc(-c2ncn(C)c2-c2cc(OC)c(OC)c(OC)c2)cc1N`, the half-inhibitory concentration (IC50) worked out at 34 nM in the data set with NCI-H460 and 79 nM with HCT-15. For the same compound, the bioavailability in [1] is 29.9%. In data set [2], this compound registered an AUC of 1500 ng·h/mL. This compound came in with a Cmax in data set [3] of 623 ng/mL.

In the case of `COc1ccc(-c2[nH]cnc2-c2cc(OC)c(OC)c(OC)c2)cc1N`, the IC50 against Tubulin beta chain is 680 nM; with NCI-H460 it was 8.5 nM; in the data set on HCT-15 it was 8.1 nM. The same compound gave a bioavailability in data set [1] of 45%. The compound also yielded an AUC in data set [2] of less than 218 ng·h/mL. In addition, the Cmax in data set [3] is less than 74 ng/mL.

Regarding `COc1ccc(-c2ncoc2-c2cc(OC)c(OC)c(OC)c2)cc1N`, the figures for the IC50 in the data set on NCI-H460 and in the data set with HCT-15 were 11 nM and 7.2 nM, respectively. The bioavailability in [1] was 0%.

For the compound `COc1ccc(-c2ocnc2-c2cc(OC)c(OC)c(OC)c2)cc1N`, the values for the IC50 at Tubulin beta chain, with NCI-H460 and with HCT-15 were 920 nM, 9.2 nM and 11 nM, respectively. Moreover, in [1], the bioavailability came out at 0.5%. Besides, in [7], the AUC worked out at 12 ng·h/mL. In [3], this compound registered a Cmax of 22 ng/mL.

In the case of `COc1ccc(-c2cncn2-c2cc(OC)c(OC)c(OC)c2)cc1O`, the figures for the IC50 on Tubulin beta chain, in the data set on NCI-H460 and with HCT-15 were 7600 nM, 61 nM and 89 nM, respectively.

On to `COc1ccc(-c2c(-c3cc(OC)c(OC)c(OC)c3)ncn2C)cc1N`, for which the bioavailability amounted to 91.2% in data set [4], 82.3% in [1], 89.7% in data set [5] and 45.8% in data set [6]. For the same compound, the IC50 is 31000 nM against Tubulin beta chain, 170 nM in the data set on NCI-H460 and 220 nM in the data set with HCT-15. In data set [2], the AUC came to 10800 ng·h/mL. The compound further registered a Cmax in [3] of 3860 ng/mL.

Turning to `COc1ccc(-c2nc(C)oc2-c2cc(OC)c(OC)c(OC)c2)cc1O`, the IC50 in the data set on NCI-H460 was 35 nM; in the data set on HCT-15, 15 nM.

With `COc1cc(-c2nccnc2-c2ccc(N(C)C)cc2)cc(OC)c1OC`, the IC50 with NCI-H460 is 707 nM; in the data set on HCT-15, 303 nM.

For the compound `COc1cc(-n2ccnc2-c2ccc(N(C)C)cc2)cc(OC)c1OC`, the IC50 turned out to be 35000 nM against Tubulin beta chain, 270 nM in the data set on NCI-H460 and 80 nM with HCT-15.

As to `COc1cc(-n2cncc2-c2ccc3c(ccn3C)c2)cc(OC)c1OC`, the figures for the IC50 against Tubulin beta chain, in the data set on NCI-H460 and in the data set on HCT-15 were 1800 nM, 19 nM and 14 nM, respectively.

On to `COc1cc(-n2cncc2-c2ccc3[nH]ccc3c2)cc(OC)c1OC`, for which the half-maximal inhibitory concentration (IC50) came to 71000 nM at Tubulin beta chain, 540 nM in the data set with NCI-H460 and 350 nM in the data set on HCT-15.

Regarding `COc1cc(-c2c(-c3ccc4c(ccn4C)c3)ncn2C)cc(OC)c1OC`, the IC50 in the data set with NCI-H460 was 51 nM; with HCT-15 it was 27 nM. In addition, in data set [1], the bioavailability was found to be 2.5%. This compound had an exposure (AUC) in [2] of 112 ng·h/mL. Further, in [3], the peak level (Cmax) was 70 ng/mL.
